{
  "source": "ChEMBL document CHEMBL4308915",
  "about": "“Synthesis of novel pyrazoline derivatives and the evaluation of death mechanisms involved in their antileukemic activity” (Bioorg Med Chem, 2019)",
  "key": {"[1]": {"test_system": "K562", "assay": "Induction of apoptosis in human K562 cells at 32 uM after 12 hrs by Annexin-V FITC staining-based flow cytometry relative to control", "format": "functional"}, "[2]": {"test_system": "K562", "assay": "Cytotoxicity against human K562 cells assessed as reduction in cell viability after 72 hrs by MTT assay", "format": "functional, cell-based", "conditions": "K562, 72 h"}, "[3]": {"test_system": "K562", "assay": "Induction of apoptosis in human K562 cells assessed as decrease in Bcl2 expression at 32 uM after 12 hrs by flow cytometric analysis relative to control", "format": "functional", "design": "scale not given: the % may be the effect or the level left"}, "[4]": {"test_system": "K562", "assay": "Induction of apoptosis in human K562 cells assessed as increase in Bax expression at 32 uM after 12 hrs by flow cytometric analysis relative to control", "format": "functional"}, "[5]": {"assay": "Selectivity index, ratio of IC50 for human PBMC to IC50 for human K562 cells after 24 hrs", "format": "toxicity", "conditions": "PBMC versus K562 cells, read-out: Ratio IC50", "procedure,_shortened": "(§1)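 MTT viability after 24 h exposure to 1-100µM; untreated control OD taken as 100%. IC50 by curve fitting in each line and in PBMC from six healthy donors (Ficoll-Hypaque). SI = IC50 PBMC / IC50 tumor line; SI ≥5 high, 2–5 moderate, <2 low.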"}, "[6]": {"test_system": "Jurkat", "assay": "Induction of apoptosis in human Jurkat cells at 30.08 uM after 12 hrs by Annexin-V FITC staining-based flow cytometry relative to control", "format": "functional"}, "[7]": {"test_system": "K562", "assay": "Antiproliferative activity against human K562 cells assessed as reduction in KI-67 expression at 32 uM after 12 hrs by flow cytometric analysis", "format": "functional, cell-based"}, "[8]": {"assay": "Hemolytic activity in human RBC at 2 times IC50 relative to control", "format": "ADME, cell-based, Erythrocyte", "conditions": "red blood cells (erythrocytes), read-out: Activity", "procedure,_shortened": "(§2)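 RBC from healthy non-smoking volunteers incubated with increasing concentrations of the selected pyrazolines. Saline served as the 0% lysis control and distilled water as the 100% lysis control. Percent hemolysis calculated relative to these controls.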"}, "[9]": {"test_system": "K562", "assay": "Induction of apoptosis in human K562 cells assessed as reduction in cells with intact mitochondrial membrane potential at 32 uM after 12 hrs by flow cytometric analysis relative to control", "format": "functional", "design": "scale not given: the % may be the effect or the level left"}, "[10]": {"test_system": "K562", "assay": "Induction of apoptosis in human K562 cells assessed as increase in caspase-3 expression at 32 uM after 12 hrs by flow cytometric analysis relative to control", "format": "functional"}, "[11]": {"species": "Homo sapiens", "assay": "(§3) Cytotoxicity against acute leukemia patient-derived bone marrow cells assessed as reduction in cell viability after 24 hrs", "format": "functional, cell-based", "procedure,_shortened": "(§4)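 Mononuclear cells from acute leukemia patient samples (peripheral blood or bone marrow, taken before first treatment at diagnosis or relapse) isolated by Ficoll-Hypaque.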"}, "[12]": {"assay": "as §3", "format": "functional, cell-based", "conditions": "Homo sapiens", "procedure,_shortened": "as §4"}, "[13]": {"test_system": "B16-F10", "assay": "Cytotoxicity against mouse B16F10 cells assessed as reduction in cell viability after 24 hrs by MTT assay", "format": "functional, cell-based", "conditions": "B16-F10, 24 h", "procedure,_shortened": "(§5)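 MTT viability after 24 h exposure. Cells seeded at 5x10^4 per well and tested at 1-100 µM. Optical density of untreated cells set as 100% viable. IC50 derived by curve fitting. PBMC from healthy non-smoking volunteers, isolated by Ficoll-Hypaque.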"}, "[14]": {"test_system": "Jurkat", "assay": "Induction of apoptosis in human Jurkat cells assessed as increase in loss of membrane integrity at 30.08 uM by acridine orange/ethidium bromide staining-based fluorescence microscopic analysis", "format": "functional, cell-based"}, "[15]": {"test_system": "PBMC", "assay": "Cytotoxicity against human PBMC assessed as reduction in cell viability after 48 hrs by MTT assay", "format": "cell-based"}, "[16]": {"test_system": "K562", "assay": "Induction of apoptosis in human K562 cells assessed as increase in chromatin condensation at 32 uM by acridine orange/ethidium bromide staining-based fluorescence microscopic analysis", "format": "functional, cell-based"}, "[17]": {"test_system": "Jurkat", "assay": "Induction of apoptosis in human Jurkat cells assessed as decrease in survivin level at 30.08 uM after 12 hrs by flow cytometric analysis relative to control", "format": "functional"}, "[18]": {"test_system": "PBMC", "assay": "Cytotoxicity against human PBMC assessed as reduction in cell viability after 24 hrs by MTT assay", "format": "cell-based"}, "[19]": {"test_system": "Daudi", "assay": "Cytotoxicity against human Daudi cells assessed as reduction in cell viability after 72 hrs by MTT assay", "format": "functional, cell-based"}, "[20]": {"test_system": "Jurkat", "assay": "Induction of DNA fragmentation in human Jurkat cells assessed as increase in ladder formation at 30.08 uM after 12 hrs by ethidium bromide staining based agarose gel electrophoresis method", "format": "functional, cell-based"}, "[21]": {"assay": "Hemolytic activity in human RBC at 12 times IC50 relative to control", "format": "ADME, cell-based, Erythrocyte", "conditions": "red blood cells (erythrocytes), read-out: Activity", "procedure,_shortened": "as §2"}, "[22]": {"test_system": "Jurkat", "assay": "Induction of apoptosis in human Jurkat cells assessed as increase in caspase-3 expression at 30.08 uM after 12 hrs by flow cytometric analysis relative to control", "format": "functional"}, "[23]": {"test_system": "K562", "assay": "Induction of apoptosis in human K562 cells assessed as increase in membrane blebbing at 32 uM by acridine orange/ethidium bromide staining-based fluorescence microscopic analysis", "format": "functional, cell-based"}, "[24]": {"test_system": "Jurkat", "assay": "Induction of apoptosis in human Jurkat cells assessed as increase in Bax expression at 30.08 uM after 12 hrs by flow cytometric analysis relative to control", "format": "functional"}, "[25]": {"test_system": "K562", "assay": "Induction of apoptosis in human K562 cells assessed as decrease in survivin level at 32 uM after 12 hrs by flow cytometric analysis relative to control", "format": "functional"}, "[26]": {"test_system": "Daudi", "assay": "Cytotoxicity against human Daudi cells assessed as reduction in cell viability after 24 hrs by MTT assay", "format": "functional, cell-based", "procedure,_shortened": "as §5"}, "[27]": {"test_system": "PBL", "assay": "Cytotoxicity against acute leukemia patient-derived PBL cells assessed as reduction in cell viability after 24 hrs", "format": "functional, cell-based", "conditions": "Homo sapiens", "procedure,_shortened": "as §4"}, "[28]": {"test_system": "B16-F10", "assay": "Cytotoxicity against mouse B16F10 cells assessed as reduction in cell viability after 72 hrs by MTT assay", "format": "functional, cell-based", "conditions": "B16-F10, 72 h"}, "[29]": {"assay": "Selectivity index, ratio of IC50 for human PBMC to IC50 for human Daudi cells after 24 hrs", "procedure,_shortened": "as §1"}, "[30]": {"test_system": "Jurkat", "assay": "Cytotoxicity against human Jurkat cells assessed as reduction in cell viability after 72 hrs by MTT assay", "format": "functional, cell-based"}, "[31]": {"assay": "Hemolytic activity in human RBC at 15 times IC50 relative to control", "format": "ADME, cell-based, Erythrocyte", "conditions": "red blood cells (erythrocytes), read-out: Activity", "procedure,_shortened": "as §2"}, "[32]": {"test_system": "Jurkat (human)", "assay": "Induction of apoptosis in human Jurkat cells assessed as increase in AIF release at 30.08 uM after 12 hrs by flow cytometric analysis relative to control"}, "[33]": {"test_system": "K562", "assay": "Cytotoxicity against human K562 cells assessed as reduction in cell viability after 24 hrs by MTT assay", "format": "functional, cell-based", "conditions": "K562, 24 h", "procedure,_shortened": "as §5"}, "[34]": {"test_system": "Jurkat", "assay": "Cell cycle arrest in human Jurkat cells assessed as increase in accumulation at S phase at 30.08 uM after 12 hrs by propidium iodide/RNAse staining based flow cytometric analysis", "format": "functional"}, "[35]": {"test_system": "K562", "assay": "Induction of apoptosis in human K562 cells assessed as increase in FasR expression at 32 uM after 12 hrs by flow cytometric analysis relative to control", "format": "functional"}, "[36]": {"test_system": "Daudi", "assay": "Cytotoxicity against human Daudi cells assessed as reduction in cell viability after 48 hrs by MTT assay", "format": "functional, cell-based"}, "[37]": {"test_system": "K562", "assay": "Cell cycle arrest in human K562 cells assessed as increase in accumulation at G0/G1 phase at 32 uM after 12 hrs by propidium iodide/RNAse staining based flow cytometric analysis relative to control", "format": "functional"}, "[38]": {"test_system": "Jurkat", "assay": "Antiproliferative activity against human Jurkat cells assessed as reduction in KI-67 expression at 30.08 uM after 12 hrs by flow cytometric analysis", "format": "functional, cell-based"}, "[39]": {"assay": "Selectivity index, ratio of IC50 for human PBMC to IC50 for mouse B16F10 cells after 24 hrs", "format": "toxicity", "conditions": "PBMC versus B16F10 cells, read-out: Ratio IC50", "procedure,_shortened": "as §1"}, "[40]": {"assay": "Hemolytic activity in human RBC at 3 times IC50 relative to control", "format": "ADME, cell-based, Erythrocyte", "conditions": "red blood cells (erythrocytes), read-out: Activity", "procedure,_shortened": "as §2"}},
  "note": "Activity calls are given as the source filed them. The rule behind the calls is not given here.",
  "data": [
    {"compound": "COc1cc(C2=NN(C(C)=O)C(c3ccc(Br)cc3)C2)cc(OC)c1OC", "note": "(stereo unspecified)", "values": [
      {"measurement": "Activity", "setting": "[1]", "value": 25, "unit": "%"},
      {"measurement": "IC50", "setting": "[2]", "value": 15.1, "unit": "µM"},
      {"measurement": "Activity", "setting": "[3]", "value": 13.4, "unit": "%"},
      {"measurement": "Activity", "setting": "[4]", "value": 15.8, "unit": "%"},
      {"measurement": "selectivity ratio at 24 h", "setting": "[5]", "value": 11},
      {"measurement": "Activity", "setting": "[6]", "value": 24.6, "unit": "%"},
      {"measurement": "Activity", "setting": "[7]", "value": "Active"},
      {"measurement": "hemolysis at 2 times IC50", "setting": "[8]", "value": 1.3, "unit": "%"},
      {"measurement": "Activity", "setting": "[9]", "value": 25.3, "unit": "%"},
      {"measurement": "Activity", "setting": "[10]", "value": 20, "unit": "%"},
      {"measurement": "Activity", "setting": "[11]", "value": "Dose-dependent effect"},
      {"measurement": "IC50", "setting": "[12]", "value": "31 to 98.2", "unit": "µM"},
      {"measurement": "IC50", "setting": "[13]", "value": 98.7, "unit": "µM"},
      {"measurement": "Activity", "setting": "[14]", "value": "Active"},
      {"measurement": "IC50", "setting": "[15]", "value": 287, "unit": "µM"},
      {"measurement": "Activity", "setting": "[16]", "value": "Active"},
      {"measurement": "Activity", "setting": "[17]", "value": 10.7, "unit": "%"},
      {"measurement": "IC50", "setting": "[18]", "value": 340, "unit": "µM"},
      {"measurement": "IC50", "setting": "[19]", "value": 33, "unit": "µM"},
      {"measurement": "Activity", "setting": "[20]", "value": "Active"},
      {"measurement": "hemolysis at 12 times IC50", "setting": "[21]", "value": 12.9, "unit": "%"},
      {"measurement": "Activity", "setting": "[22]", "value": 128.3, "unit": "%"},
      {"measurement": "Activity", "setting": "[23]", "value": "Active"},
      {"measurement": "Activity", "setting": "[24]", "value": 101.4, "unit": "%"},
      {"measurement": "Activity", "setting": "[25]", "value": 21.2, "unit": "%"},
      {"measurement": "IC50", "setting": "[26]", "value": 49.8, "unit": "µM"},
      {"measurement": "Activity", "setting": "[27]", "value": "Dose-dependent effect"},
      {"measurement": "IC50", "setting": "[27]", "value": "11.8 to 142", "unit": "µM"},
      {"measurement": "IC50", "setting": "[28]", "value": 62.5, "unit": "µM"},
      {"measurement": "Ratio IC50", "setting": "[29]", "value": 6.8},
      {"measurement": "IC50", "setting": "[30]", "value": 15.6, "unit": "µM"},
      {"measurement": "hemolysis at 15 times IC50", "setting": "[31]", "value": 15.8, "unit": "%"},
      {"measurement": "Activity", "setting": "[32]", "value": 33.2, "unit": "%"},
      {"measurement": "IC50", "setting": "[33]", "value": 32, "unit": "µM"},
      {"measurement": "Activity", "setting": "[34]", "value": "inactive"},
      {"measurement": "Activity", "setting": "[35]", "value": 21.3, "unit": "%"},
      {"measurement": "IC50", "setting": "[36]", "value": 34.8, "unit": "µM"},
      {"measurement": "Activity", "setting": "[37]", "value": 8, "unit": "%"},
      {"measurement": "Activity", "setting": "[38]", "value": "Active"},
      {"measurement": "selectivity ratio at 24 h", "setting": "[39]", "value": 3.4},
      {"measurement": "hemolysis at 3 times IC50", "setting": "[40]", "value": 1.6, "unit": "%"}
    ]}
  ]
}
